In brackets after ≈: the same amount, converted by molar mass.
Key:
[1] = target: T1, Sterol O-acyltransferase 2 (Homo sapiens, UniProt O75908); test: Inhibition of human ACAT2
T1 sequence (O75908 whole entry): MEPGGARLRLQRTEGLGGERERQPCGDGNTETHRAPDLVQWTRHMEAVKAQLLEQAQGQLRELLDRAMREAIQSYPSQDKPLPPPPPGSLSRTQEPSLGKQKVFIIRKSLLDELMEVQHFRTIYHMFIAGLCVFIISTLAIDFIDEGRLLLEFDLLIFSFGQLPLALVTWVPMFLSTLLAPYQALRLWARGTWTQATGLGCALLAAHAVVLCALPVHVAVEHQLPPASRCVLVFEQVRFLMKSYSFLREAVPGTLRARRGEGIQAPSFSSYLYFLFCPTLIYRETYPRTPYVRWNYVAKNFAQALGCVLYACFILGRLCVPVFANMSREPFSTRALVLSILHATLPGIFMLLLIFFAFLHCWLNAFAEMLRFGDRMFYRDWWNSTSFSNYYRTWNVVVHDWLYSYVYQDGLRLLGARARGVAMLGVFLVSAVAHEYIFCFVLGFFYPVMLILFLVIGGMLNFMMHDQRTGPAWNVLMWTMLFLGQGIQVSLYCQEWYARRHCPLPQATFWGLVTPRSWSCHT
Method in brief: (§1)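 IC50 values are the average of at least two independent determinations.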

[2] = target: T2, Diacylglycerol O-acyltransferase 2 (Homo sapiens, UniProt Q96PD7); test: Inhibition of human DGAT2
T2 sequence (Q96PD7 whole entry): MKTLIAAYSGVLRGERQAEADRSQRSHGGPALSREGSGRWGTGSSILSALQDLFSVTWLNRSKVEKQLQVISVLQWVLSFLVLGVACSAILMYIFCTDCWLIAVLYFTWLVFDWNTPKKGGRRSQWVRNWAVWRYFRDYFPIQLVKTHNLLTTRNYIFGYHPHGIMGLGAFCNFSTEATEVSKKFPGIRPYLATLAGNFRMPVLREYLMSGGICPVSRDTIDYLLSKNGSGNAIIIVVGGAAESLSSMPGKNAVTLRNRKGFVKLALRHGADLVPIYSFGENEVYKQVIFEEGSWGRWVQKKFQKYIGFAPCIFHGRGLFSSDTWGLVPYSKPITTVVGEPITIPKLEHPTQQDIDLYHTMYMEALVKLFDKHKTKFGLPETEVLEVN

[3] = target: T3, Diacylglycerol O-acyltransferase 1 (Homo sapiens, UniProt O75907); test: Inhibition of human DGAT1
T3 sequence (O75907 whole entry): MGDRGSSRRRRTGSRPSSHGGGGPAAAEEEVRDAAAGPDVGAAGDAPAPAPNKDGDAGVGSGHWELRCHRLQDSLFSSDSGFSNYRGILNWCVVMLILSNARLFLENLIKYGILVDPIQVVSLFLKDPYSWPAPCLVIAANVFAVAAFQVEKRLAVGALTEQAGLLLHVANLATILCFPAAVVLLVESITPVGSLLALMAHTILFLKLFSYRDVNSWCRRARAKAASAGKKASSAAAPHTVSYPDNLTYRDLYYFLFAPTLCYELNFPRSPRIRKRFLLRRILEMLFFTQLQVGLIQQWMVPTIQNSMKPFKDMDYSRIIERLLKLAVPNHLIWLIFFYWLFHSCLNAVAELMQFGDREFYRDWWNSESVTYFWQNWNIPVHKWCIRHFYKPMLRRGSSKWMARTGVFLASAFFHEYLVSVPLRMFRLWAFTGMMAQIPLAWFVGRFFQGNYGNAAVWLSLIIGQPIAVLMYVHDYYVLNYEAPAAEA

[4] = system: Mus musculus; test: Reduction of postprandial plasma triglyceride level in C57BL/6J mouse at 10 mg/kg, po administered 15 mins prior to corn oil bolus challenge measured after 2 hrs relative to vehicle-treated control; format: functional; design: scale not given: the % may be the effect or the level left
Method in brief: (§2)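 Vehicle is 20% hydroxypropyl-β-cyclodextrin; compound or vehicle is given 15 min before time 0. Mice receive a 0.25 mL corn oil bolus at time 0. Terminal blood is taken by heart puncture at 120 min. Plasma TG is measured by an enzymatic colorimetric kit with absorbance read at 600 nm. Values are the mean ± SEM from eight studies, as % reduction versus vehicle.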

[5] = Drug degradation in human plasma at 25 degC after 12 hrs; format: ADME, cell-free; conditions: read-out: Drug degradation
[6] = target: T4, Diacylglycerol O-acyltransferase 1 (Mus musculus, UniProt Q9Z2A7); test: Inhibition of mouse DGAT1; method in brief: as §1
T4 sequence (Q9Z2A7 whole entry): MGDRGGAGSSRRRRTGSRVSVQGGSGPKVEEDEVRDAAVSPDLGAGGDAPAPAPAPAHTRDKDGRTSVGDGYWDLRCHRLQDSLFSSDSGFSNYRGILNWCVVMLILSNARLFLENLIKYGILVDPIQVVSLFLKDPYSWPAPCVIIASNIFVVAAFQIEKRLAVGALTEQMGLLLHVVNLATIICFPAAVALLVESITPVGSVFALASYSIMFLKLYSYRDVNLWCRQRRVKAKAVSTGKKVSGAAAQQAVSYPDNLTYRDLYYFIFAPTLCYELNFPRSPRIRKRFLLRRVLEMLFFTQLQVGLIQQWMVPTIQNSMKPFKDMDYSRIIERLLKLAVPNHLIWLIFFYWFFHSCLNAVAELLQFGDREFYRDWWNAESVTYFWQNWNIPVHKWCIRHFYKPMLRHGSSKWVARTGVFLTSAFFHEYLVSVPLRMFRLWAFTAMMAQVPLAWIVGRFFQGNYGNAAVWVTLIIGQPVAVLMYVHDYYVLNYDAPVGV

[7] = AUC in rat at 10 mg/kg, po; format: ADME, organism-based; design: dose 10 mg/kg, route oral; conditions: plasma
[8] = Solubility of the compound; format: physicochemical
[9] = Plasma protein binding in rat; format: ADME, cell-free; conditions: read-out: PPB (converted)
[10] = Clearance in rat hepatocytes assessed per million cells; format: ADME, cell-based, Hepatocyte; conditions: read-out: CLH
[11] = Half life in rat at 10 mg/kg, po; format: ADME, organism-based; design: dose 10 mg/kg, route oral; conditions: in vivo
[12] = Oral bioavailability in rat at 10 mg/kg; format: ADME, organism-based; conditions: in vivo
[13] = Permeability across human Caco2 cells; format: ADME, cell-based; conditions: Caco-2, read-out: permeability
[14] = Clearance in human hepatocytes assessed per million cells; format: ADME, cell-based, Hepatocyte; conditions: read-out: CLH
[15] = Metabolic stability in human plasma assessed as compound recovery at 25 degC after 6 days; format: ADME, cell-free; conditions: read-out: Drug recovery
[16] = target: T5, CYP1A1 (Homo sapiens, UniProt P04798); test: Induction of CYP1A1 (unknown origin) at 30 uM; format: ADME; conditions: read-out: FC
T5 sequence (P04798 whole entry): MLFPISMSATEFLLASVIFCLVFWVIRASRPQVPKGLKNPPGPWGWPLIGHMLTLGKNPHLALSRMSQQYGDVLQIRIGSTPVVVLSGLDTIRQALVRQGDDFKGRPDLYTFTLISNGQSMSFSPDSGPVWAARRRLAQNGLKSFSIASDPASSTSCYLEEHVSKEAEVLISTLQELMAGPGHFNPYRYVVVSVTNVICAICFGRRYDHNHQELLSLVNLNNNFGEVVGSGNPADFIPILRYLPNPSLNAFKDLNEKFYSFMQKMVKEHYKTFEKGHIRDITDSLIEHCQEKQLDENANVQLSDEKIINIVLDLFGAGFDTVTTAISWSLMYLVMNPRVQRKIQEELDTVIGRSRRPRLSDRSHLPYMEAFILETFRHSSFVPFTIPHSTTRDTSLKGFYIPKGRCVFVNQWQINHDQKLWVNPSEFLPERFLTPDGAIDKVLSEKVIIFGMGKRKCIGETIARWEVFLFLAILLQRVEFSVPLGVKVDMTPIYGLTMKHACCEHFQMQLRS

[17] = Solubility of the compound at pH 7; format: physicochemical; conditions: buffer
[18] = target: T6, Sterol O-acyltransferase 1 (Homo sapiens, UniProt P35610); test: Inhibition of human ACAT1; method in brief: as §1
T6 sequence (P35610 whole entry): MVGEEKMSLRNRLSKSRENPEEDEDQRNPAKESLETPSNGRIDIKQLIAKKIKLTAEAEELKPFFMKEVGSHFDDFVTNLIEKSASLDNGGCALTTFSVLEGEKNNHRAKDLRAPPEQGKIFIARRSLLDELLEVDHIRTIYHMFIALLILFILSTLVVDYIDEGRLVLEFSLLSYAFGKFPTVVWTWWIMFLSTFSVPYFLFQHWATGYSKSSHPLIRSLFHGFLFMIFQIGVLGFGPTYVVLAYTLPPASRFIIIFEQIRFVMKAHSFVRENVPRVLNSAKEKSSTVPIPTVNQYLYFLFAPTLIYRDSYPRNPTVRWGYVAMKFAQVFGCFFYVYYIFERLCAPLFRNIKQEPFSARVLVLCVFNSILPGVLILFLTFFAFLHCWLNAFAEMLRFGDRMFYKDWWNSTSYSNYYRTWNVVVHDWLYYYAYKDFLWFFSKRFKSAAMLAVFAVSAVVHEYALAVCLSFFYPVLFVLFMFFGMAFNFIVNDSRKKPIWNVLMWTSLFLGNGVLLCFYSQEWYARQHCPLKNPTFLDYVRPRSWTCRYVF

[19] = system: Plasma; test: Metabolic stability in human plasma at 25 degC; format: ADME, cell-free
[20] = system: Mus musculus; test: Reduction of postprandial plasma triglyceride level in C57BL/6J mouse at 3 mg/kg, po administered 15 mins prior to corn oil bolus challenge measured after 2 hrs relative to vehicle-treated control; format: functional; design: scale not given: the % may be the effect or the level left; method in brief: as §2
[21] = system: Plasma; test: Metabolic stability in rat plasma at 25 degC; format: ADME, cell-free
[22] = system: Plasma; test: Metabolic stability in mouse plasma at 25 degC; format: ADME, cell-free

| SMILES | IC50 [3] | IC50 [6] | AUC [7] | Activity [4] | other results |
| --- | --- | --- | --- | --- | --- |
| O=C(O)C[C@H]1CC[C@H](c2ccc(-c3ccc4c(ccn4C(=O)Nc4ccccc4)c3)cc2)CC1 | 37 nM |  |  | -45% | IC50 [1]: 3000 nM; IC50 [2]: > 50000 nM; metabolised at 12 h [5]: 40% |
| O=C(O)C[C@H]1CC[C@H](c2ccc(-c3ccc4oc(Nc5ccccc5)nc4c3)cc2)CC1 |  | 3840 nM |  |  |  |
| O=C(O)C[C@H]1CC[C@H](c2ccc(-c3ccc4nc(Nc5ccccc5)ncc4c3)cc2)CC1 |  | > 10000 nM |  |  |  |
| O=C(O)C[C@H]1CC[C@H](c2ccc(-c3ccc4nc(C(=O)Nc5ccccc5)[nH]c4c3)cc2)CC1 |  | > 5000 nM |  |  |  |
| O=C(O)C[C@H]1CC[C@H](c2ccc(-c3ccc4cc(C(=O)Nc5ccccc5)[nH]c4c3)cc2)CC1 |  | 1090 nM |  |  |  |
| O=C(O)C[C@H]1CC[C@H](c2ccc(-c3ccc4c(C(=O)Nc5ccccc5)c[nH]c4c3)cc2)CC1 |  | 284 nM | 1.3 µM·h | 23% |  |
| O=C(O)C[C@H]1CC[C@H](c2ccc(-c3ccc4c(c3)CCCN4C(=O)Nc3ccccc3)cc2)CC1 |  | 84 nM | 79 µM·h | -15% |  |
| O=C(O)C[C@H]1CC[C@H](c2ccc(-c3ccc4c(c3)C(=O)CCN4C(=O)Nc3ccccc3)cc2)CC1 | > 10000 nM | 1670 nM |  |  |  |
| O=C(O)C[C@H]1CC[C@H](c2ccc(-c3ccc4c(c3)NCCN4C(=O)Nc3ccccc3)cc2)CC1 |  | 4820 nM |  |  |  |
| CN1CCN(C(=O)Nc2ccccc2)c2ccc(-c3ccc([C@H]4CC[C@H](CC(=O)O)CC4)cc3)cc2C1 | > 10000 nM | > 10000 nM |  |  |  |
| Cc1cc(C(=O)Nc2ccccc2)c2ccc(-c3ccc(OCC(C)(C)C(=O)O)nc3)cc2n1 |  | 69 nM | 34 µM·h |  | Activity [20]: -91%; IC50 [1]: 1550 nM |

Further molecules by falling IC50 [6], results first:

| IC50 [3] | IC50 [6] | AUC [7] | SMILES | Activity [4] | other results |
| --- | --- | --- | --- | --- | --- |
|  | 69 nM | 17 µM·h | O=C(O)C[C@H]1CC[C@H](c2ccc(-c3ccc4c(c3)CCN4C(=O)Nc3ccccc3)cc2)CC1 | -13% | solubility [8]: 50 µM (≈ 22.7 µg/mL); fraction unbound [9]: 0.002; hepatocyte CLint [10]: 13 µL/min/1e6 cells; half-life [11]: 3 h; bioavailability [12]: > 90%; Papp [13]: 17 ×10⁻⁶ cm/s; hepatocyte CLint [14]: 3 µL/min/1e6 cells; metabolised at 12 h [5]: 20% |
| 65 nM | 40 nM | 58 µM·h | O=C(O)C[C@H]1CC[C@H](c2ccc(-c3ccc4c(c3)OCCN4C(=O)Nc3ccccc3)cc2)CC1 | -52% | solubility [8]: 100 µM (≈ 47.1 µg/mL); IC50 [1]: 9700 nM; remaining at 144 h [15]: 80%; IC50 [2]: > 10000 nM; fraction unbound [9]: 0.002; hepatocyte CLint [10]: 9 µL/min/1e6 cells; half-life [11]: 4 h; fold induction at 30 µM [16]: 10; Papp [13]: 44.8 ×10⁻⁶ cm/s; hepatocyte CLint [14]: 11 µL/min/1e6 cells |
| 41 nM | 23 nM | 5 µM·h | O=C(O)C[C@H]1CC[C@H](c2ccc(-c3ccc4c(C(=O)Nc5ccccc5)ccnc4c3)cc2)CC1 | -85% | solubility [8]: 50 µM (≈ 23.2 µg/mL); Papp [13]: 54.2 ×10⁻⁶ cm/s; IC50 [18]: 4170 nM |
|  | 23 nM | 0.03 µM·h | CC(C)c1cccc(NC(=O)c2ccnc3cc(-c4ccc([C@H]5CC[C@H](CC(=O)O)CC5)cc4)ccc23)c1 |  | Stability [19]: 12 h; Activity [20]: -76%; Stability [21]: 12 h; Stability [22]: 12 h |
| 122 nM | 23 nM |  | Cc1cc(C(=O)Nc2ccccc2)c2ccc(-c3ccc(OCC(C)(C)C(=O)O)[n+]([O-])c3)cc2n1 |  | Activity [20]: -40%; IC50 [1]: 13300 nM |
|  | 8 nM |  | O=C(O)C[C@H]1CC[C@H](c2ccc(-c3ccc4c(C(=O)Nc5ccccc5)cccc4c3)cc2)CC1 | 0% | solubility [17]: 10 µM (≈ 4.64 µg/mL) |
|  | 1.4 nM | 10 µM·h | Cc1cc(C(=O)NCCCCCc2ccccc2)c2ccc(-c3ccc([C@H]4CC[C@H](CC(=O)O)CC4)cc3)cc2n1 |  | Activity [20]: -58% |
